# Assay results taken from ChEMBL document CHEMBL1154062, “Novel and potent small-molecule urotensin II receptor agonists” (Bioorg Med Chem, 2009).
# Active and inactive are the calls of the source. The rule behind the calls is not given here.
# What was measured:
# Assay type in all cases: functional, cell-based
# Urotensin-2 receptor = molecular target: T1, Urotensin-2 receptor (Homo sapiens, UniProt Q9UKP6); assay: (§1) Agonist activity against human urotensin 2 receptor expressed in […] cells assessed as beta-galactosidase activity after 5 days by R-SAT assay
# T1 sequence (Q9UKP6 whole entry): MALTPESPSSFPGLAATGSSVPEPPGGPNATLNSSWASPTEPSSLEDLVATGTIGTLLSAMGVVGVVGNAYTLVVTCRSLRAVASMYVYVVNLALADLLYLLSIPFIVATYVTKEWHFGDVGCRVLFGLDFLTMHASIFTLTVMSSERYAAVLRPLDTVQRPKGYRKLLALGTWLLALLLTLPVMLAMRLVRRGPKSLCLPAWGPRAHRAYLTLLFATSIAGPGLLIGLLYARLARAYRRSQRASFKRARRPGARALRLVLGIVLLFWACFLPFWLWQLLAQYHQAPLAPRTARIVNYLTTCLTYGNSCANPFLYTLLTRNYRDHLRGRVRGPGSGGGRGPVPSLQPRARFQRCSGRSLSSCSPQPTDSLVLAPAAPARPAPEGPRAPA
# How it was run: (§2)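 NIH-3T3 cells grown to 80% confluence in DMEM with 10% bovine calf serum, transiently transfected in roller bottles for 18 h with human UT receptor plus β-galactosidase marker, then frozen. Thawed cells were plated in DMEM with 0.4% calf serum and 30% UltraCulture onto compound. They were incubated 5 days in 5% CO2, with reporter read at 420 nm. Eight doses in triplicate; EC50 from 2–5 determinations; efficacy normalized to UII = 100%.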
# [1] = molecular target: T2, Urotensin-2 receptor (Homo sapiens) (UniProt Q9UKP6); assay: Agonist activity against human urotensin 2 receptor expressed in […] cells assessed as beta-galactosidase activity after 5 days by R-SAT assay relative to urotensin 2; how it was run: as §2
# T2 sequence (whole entry): T1 sequence (Q9UKP6 whole entry)
# [2] = molecular target: T2, Urotensin-2 receptor (Homo sapiens); assay: as §1; how it was run: as §2
EC50 (Urotensin-2 receptor) [nM],Efficacy [1],pEC50 [2],SMILES
74.1,143%,–,COc1ccc(-c2ccc(C(=O)NC(CCN(C)C)c3ccc(Cl)cc3)cc2)cc1 (configuration not stated)
363,41%,–,CN(C)CCC(NC(=O)c1cccc(-c2ccc3ccccc3c2)c1)c1ccc(Cl)cc1 (configuration not stated)
120,111%,–,CN(C)CCC(NC(=O)c1ccc(-c2ccccc2)cc1)c1ccc2ccccc2c1 (configuration not stated)
741,140%,–,CO[C@@H](C(=O)N[C@@H](CCN(C)C)c1ccc2ccccc2c1)c1ccccc1
347,119%,–,COc1ccc(-c2ccc(C(=O)NC(CCN(C)C)c3ccc(C)cc3)cc2)cc1 (configuration not stated)
575,92%,–,CN(C)CCC(NC(=O)c1cccc(-c2ccccc2)c1)c1ccc(Cl)cc1 (configuration not stated)
–,96%,–,CN(C)CC[C@@H](NC(=O)c1ccc(-c2ccccc2)cc1)c1ccc(Cl)cc1
126,108%,–,Cc1ccc(C(CCN(C)C)NC(=O)c2ccc(-c3ccc(Cl)cc3)cc2)cc1 (configuration not stated)
3800,77%,–,CN(C)CCCC(NC(=O)c1ccccc1)c1ccc(Cl)cc1 (configuration not stated)
575,78%,–,COc1ccc(-c2cccc(C(=O)NC(CCN(C)C)c3ccc(Cl)cc3)c2)cc1 (configuration not stated)
105,111%,–,COc1ccc(-c2ccc(C(=O)NC(CCN(C)C)c3ccc4ccccc4c3)cc2)cc1 (configuration not stated)
43.7,129%,–,CN(C)CCC(NC(=O)c1ccc(-c2ccc(Cl)cc2)cc1)c1ccc2ccccc2c1 (configuration not stated)
437,63%,–,CN(C)CCC(NC(=O)c1cccc(-c2ccc(Cl)cc2)c1)c1ccc(Cl)cc1 (configuration not stated)
537,67%,–,CN(C)CCC(NC(=O)c1cccc(-c2ccccc2)c1)c1ccc2ccccc2c1 (configuration not stated)
525,77%,–,CN(C)CCC(NC(=O)c1ccc(-c2ccc3ccccc3c2)cc1)c1ccc2ccccc2c1 (configuration not stated)
–,116%,–,CN(C)CCC(NC(=O)c1ccc(-c2ccccc2)cc1)c1ccc(Cl)cc1 (configuration not stated)
316,91%,–,CN(C)CCCC(NC(=O)c1ccc(-c2ccccc2)cc1)c1ccc(Cl)cc1 (configuration not stated)
–,inactive,inactive,Cc1ccc(C(CCN(C)C)NC(=O)c2cccc(-c3ccc4ccccc4c3)c2)cc1 (configuration not stated)
457,53%,–,CN(C)CC[C@@H](NC(=O)c1ccc(-c2ccc(Cl)cc2)cc1)c1ccc2ccccc2c1

EC50 (Urotensin-2 receptor) [nM],Efficacy [1],pEC50 [2],SMILES
309,131%,–,CN(C)CCC(NC(=O)c1ccc(-c2ccc3ccccc3c2)cc1)c1ccc(Cl)cc1 (configuration not stated)
2750,53%,–,CO[C@@H](C(=O)N[C@H](CCN(C)C)c1ccc2ccccc2c1)c1ccccc1
6460,55%,–,O=C(NC(CCN1CCCCC1)c1ccc(Cl)cc1)c1ccccc1 (configuration not stated)
≥ 1120,–,–,CN(C)CCC1(c2ccc(Cl)cc2)Cc2ccccc2C(=O)O1 (configuration not stated)
–,165%,–,CO[C@@H](C(=O)N[C@@H](CCN(C)C)c1ccc(Cl)cc1)c1ccccc1
200,114%,–,Cc1ccc(C(CCN(C)C)NC(=O)c2ccc(-c3ccccc3)cc2)cc1 (configuration not stated)
22.9,129%,–,CN(C)CC[C@H](NC(=O)c1ccc(-c2ccc(Cl)cc2)cc1)c1ccc2ccccc2c1
1100,45%,–,CN(C)CCC(NC(=O)c1cccc(-c2ccc(Cl)cc2)c1)c1ccc2ccccc2c1 (configuration not stated)
813,45%,–,Cc1ccc(C(CCN(C)C)NC(=O)c2cccc(-c3ccccc3)c2)cc1 (configuration not stated)
646,39%,–,Cc1ccc(C(CCN(C)C)NC(=O)c2cccc(-c3ccc(Cl)cc3)c2)cc1 (configuration not stated)
661,57%,–,O=C(NC(CCN1CCCCC1)c1ccc(Cl)cc1)c1ccc(-c2ccccc2)cc1 (configuration not stated)
646,50%,–,COc1ccc(-c2cccc(C(=O)NC(CCN(C)C)c3ccc4ccccc4c3)c2)cc1 (configuration not stated)
–,112%,–,CO[C@@H](C(=O)N[C@H](CCN(C)C)c1ccc(Cl)cc1)c1ccccc1
–,116%,–,CN(C)CC[C@H](NC(=O)c1ccc(-c2ccccc2)cc1)c1ccc(Cl)cc1
75.9,137%,–,CN(C)CCC(NC(=O)c1ccc(-c2ccc(Cl)cc2)cc1)c1ccc(Cl)cc1 (configuration not stated)
1070,69%,–,COc1ccc(-c2cccc(C(=O)NC(CCN(C)C)c3ccc(C)cc3)c2)cc1 (configuration not stated)
3470,–,–,CN(C)CCC(NC(=O)c1cccc(-c2ccc3ccccc3c2)c1)c1ccc2ccccc2c1 (configuration not stated)
813,83%,–,Cc1ccc(C(CCN(C)C)NC(=O)c2ccc(-c3ccc4ccccc4c3)cc2)cc1 (configuration not stated)
